Data published in ChEMBL document CHEMBL1159051, “Synthesis and biological evaluation of oxadiazole derivatives as inhibitors of soluble guanylyl cyclase” (Bioorg Med Chem, 2010).
Calls of active or inactive are those of the source. No cut-off for these calls is given here.

Key:
Rattus norvegicus [1] = organism: Rattus norvegicus; test: Inhibition of soluble guanylyl cyclase in rat aortic smooth muscle cells assessed as inhibition of SNP-stimulated cGMP formation by immunoassay
How it was run: (§1)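 Rat aortic smooth muscle cells were grown in high-glucose DMEM with 10% foetal calf serum plus penicillin/streptomycin, and passages 3–4 were used at confluence. Cells were pretreated with IBMX (1 mM, 5 min) to block phosphodiesterase, then exposed to compound for 20 min with IBMX still present. They were then stimulated with SNP for 15 min, and cGMP was measured by enzyme immunoassay.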

Rattus norvegicus [2] = organism: Rattus norvegicus; test: Inhibition of soluble guanylyl cyclase in rat aortic smooth muscle cells assessed as inhibition of SNP-stimulated cGMP formation at 0.1 uM by immunoassay; how it was run: as §1
Rattus norvegicus [3] = organism: Rattus norvegicus; test: Inhibition of soluble guanylyl cyclase in rat aortic smooth muscle cells assessed as inhibition of SNP-stimulated cGMP formation at 10 uM by immunoassay; how it was run: as §1

| SMILES | inhibition (Rattus norvegicus [1]) | inhibition (Rattus norvegicus [2]) | inhibition (Rattus norvegicus [3]) |
| --- | --- | --- | --- |
| O=c1onc2cnc3ccccc3n12 | Dose-dependent effect | 85% | Active |
| O=c1c2ccccc2nc2n1-c1cc(Br)ccc1OC2 | inactive |  |  |
| O=c1[nH]nc2n1-c1cc(Br)ccc1OC2 | inactive |  |  |
| O=c1c2ccc(Cl)cc2nc2n1-c1ccccc1OC2 |  | Active | Active |
| O=C1c2ccccc2-n2c(noc2=O)[C@@H]2CCCN12 | inactive |  |  |
| O=c1onc2n1-c1ncccc1OC2 |  | Active | Active |
| O=c1onc2n1-c1cc(-c3cccc(C(F)(F)F)c3)ccc1OC2 |  | Active | Active |
| COc1ccc(-c2ccc3c(c2)-n2c(noc2=O)CO3)cc1 |  | Active | Active |
| O=c1c2ccccc2nc2n1-c1ccccc1OC2 | inactive |  |  |
